PLC-beta3 inh: PLC-beta3 (human) inhibition, primary screen; inhibition, % at 12.2 µM; Purified PLC-beta3, fluorogenic substrate, fluorescence; AID 720704; hit rate 0.18% among 370,000;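 also: 0% = median of compound wells on plate and 100% = full blocker control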
Target sequence (Q01970 whole entry, looked up): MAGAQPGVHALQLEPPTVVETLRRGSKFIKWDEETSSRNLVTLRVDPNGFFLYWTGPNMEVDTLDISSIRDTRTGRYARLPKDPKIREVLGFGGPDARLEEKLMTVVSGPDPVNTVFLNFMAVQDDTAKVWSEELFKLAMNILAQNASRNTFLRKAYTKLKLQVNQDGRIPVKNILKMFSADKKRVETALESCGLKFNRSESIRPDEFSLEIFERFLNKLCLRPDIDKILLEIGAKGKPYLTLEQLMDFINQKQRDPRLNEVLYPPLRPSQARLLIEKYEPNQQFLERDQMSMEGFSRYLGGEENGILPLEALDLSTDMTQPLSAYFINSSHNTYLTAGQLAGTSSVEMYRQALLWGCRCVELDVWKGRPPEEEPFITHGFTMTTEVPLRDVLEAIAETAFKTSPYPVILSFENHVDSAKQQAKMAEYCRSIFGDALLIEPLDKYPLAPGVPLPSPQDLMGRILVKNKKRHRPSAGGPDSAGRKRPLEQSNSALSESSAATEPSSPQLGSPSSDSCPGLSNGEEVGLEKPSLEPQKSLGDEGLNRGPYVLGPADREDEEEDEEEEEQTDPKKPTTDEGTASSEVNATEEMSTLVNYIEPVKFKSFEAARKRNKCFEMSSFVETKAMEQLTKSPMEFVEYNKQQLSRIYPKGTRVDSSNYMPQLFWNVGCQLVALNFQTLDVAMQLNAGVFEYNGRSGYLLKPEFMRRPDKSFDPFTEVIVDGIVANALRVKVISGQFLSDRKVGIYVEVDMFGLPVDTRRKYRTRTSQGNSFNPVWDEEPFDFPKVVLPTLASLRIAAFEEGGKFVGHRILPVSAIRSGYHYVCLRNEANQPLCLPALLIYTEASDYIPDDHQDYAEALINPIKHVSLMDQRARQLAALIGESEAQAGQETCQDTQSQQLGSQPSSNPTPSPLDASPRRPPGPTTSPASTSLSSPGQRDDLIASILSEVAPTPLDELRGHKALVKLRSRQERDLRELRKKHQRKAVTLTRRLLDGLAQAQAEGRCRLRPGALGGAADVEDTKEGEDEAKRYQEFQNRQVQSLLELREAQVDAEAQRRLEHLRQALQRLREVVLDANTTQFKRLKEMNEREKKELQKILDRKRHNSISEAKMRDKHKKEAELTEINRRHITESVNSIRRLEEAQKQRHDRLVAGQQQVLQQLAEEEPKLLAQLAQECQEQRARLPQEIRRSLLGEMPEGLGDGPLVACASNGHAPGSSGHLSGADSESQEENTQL
ARFGAP1 inhibitor: inhibitors of rat ARFGAP1. Arfgap1-stimulated ARF1 GTP hydrolysis, GDP FP detection. inhibition, % at 16.5 µM. hit rate 0.26% among 360,000;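 active = inhibition above a per-plate limit, mean inhibition of low control wells plus 3 SD, cut at about 25% in these data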;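 also: 0% = DMSO wells with enzyme and 100% = wells lacking Arfgap1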
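Material – truncated rat Arfgap1 GAP domain · Buffer or medium – HEPES-based buffer, pH 7.5 · Reagent – human ARF1(Δ1-17)-GTP substrate · Dosing – 16.5 µM single point, 1.26% DMSO · Schedule – GTP hydrolysis reaction 2 h at 25 °C · Technique – GDP detection by fluorescence polarization · Benchmarks – No-Arfgap1 wells (100%) versus DMSO full-reaction wells (0%) · Repeats – single replicate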
PLCg1 inh: PLC-gamma1 (human) inhibition, primary screen. P19174. purified PLC-gamma1, fluorogenic substrate, fluorescence. inhibition, % at 12.2 µM. hit rate 0.84% among 370,000; in the data active = inhibition above about 9.5%
HGIII-sPLA2 inh: Blocks human group III sPLA2 activity | QFRET BODIPY PC-A2 liposome hydrolysis, fluorescence | inhibition, % at 12.2 µM | hit rate 0.56% among 370,000;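 active = inhibition above mean plus 3 SD of compounds lying within the high and low control bounds, cut at about 19% in these data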;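 also: 0% = median of test compound wells and 100% = no enzyme DMSO wells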
ASAP1 inh: blocks human ASAP1-stimulated Arf1 GTP hydrolysis | Q9ULH1 | GDP FP detection | inhibition, % at 16.5 µM | hit rate 0.19% among 360,000 | AID 624377; in the data active = inhibition above about 25%;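 also: 0% = vehicle with enzyme and substrate and 100% = no enzyme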
PLCg1 ctr: counter-screen for PLC-beta3 inhibitors: inhibitors of human PLC-gamma1 | shares compounds with PLCg1 inh | purified PLC-gamma1, fluorogenic substrate, fluorescence | inhibition, % at 12.3 µM | hit rate 3.1% among 3,300 | AID 743258; in the data active = inhibition above about 9.5%
PLCbeta3 conf: confirmation of human PLC-beta3 inhibitors | shares compounds with PLCg1 inh | purified PLC-beta3, fluorogenic substrate fluorescence | inhibition, % at 12.3 µM | hit rate 1% among 3,300
Starred values were filed as active, the others as inactive; / = no result shown. Shown are actives, neighbours in structure and some others; about 1.9% of the full set was active somewhere. Rule as the data show it, unless noted: active = inhibition above about 11%; inactive = the rest.

SMILES	PLC-beta3 inh	ARFGAP1 inhibitor	PLCg1 inh	HGIII-sPLA2 inh	ASAP1 inh	PLCg1 ctr	PLCbeta3 conf
CO[C@H]([C@H](C)/C=C/N(C)C=O)[C@@H](C)C(=O)CC[C@H](C)[C@H](O)[C@H](C)[C@H]1OC(=O)/C=C/C(C)=C/C[C@H](O)C[C@@H]2C=CC[C@@H](C[C@H](OC)[C@@]3(CO3)[C@@H](OC)C[C@@H](OC)[C@@H]1C)O2	-1	/	0	-15	/	/	/
Cc1cccc(OCC(=O)NCc2ccccc2)c1	-3	12	6	3	-2	/	/
CCCCN1C[C@@H](COCc2ccccc2)Oc2cccc(F)c2S1(=O)=O	2	/	2	-6	/	/	/
Cc1ccc(S(=O)(=O)N2CCOCC2)cc1NC(=O)CNCC1CCCCC1	5	-9	10*	-4	-2	-5	-1
CCN(CC)c1ccc(-c2sc(Nc3ccccc3)n[n+]2-c2ccc(F)cc2)cc1	-104	-5	-73	7	-22	/	/
CCn1nc(C)c(/C=N/NC(=S)Nc2ccc(Cl)cc2Cl)c1C	12*	1	4	0	7	-2	-2
CC(=NOC(=O)c1ccc(Cl)cc1)c1nccs1	7	-16	16*	7	7	-8	-5
O=C(CCCCCNC(=O)N1CCn2c1nc1ccccc12)NCc1ccc(F)cc1	0	2	11*	9	-2	-5	-4
C#CCN1CC(N(C)CCOC(=O)c2occ3ccccc23)CS1(=O)=O (stereo not given)	0	/	-1	3	/	/	/
COC(=O)c1ccc(C)c(NC(=O)Cn2cnc3ccccc3c2=O)c1	11*	-4	9	5	-6	-9	-7
CCNC(=O)Nc1ccc2c(c1)C(=O)N(C)[C@H]1CC[C@@H](CC(=O)OC)O[C@H]1CO2	2	/	0	1	/	/	/
Cc1cc2oc3ccc(NCCCN4CCOCC4)cc3c(=O)c2cc1C	-79	5	-58	10	-16	/	/
Cc1ccc(C(=O)NC(=S)Nn2cnnc2)cc1	2	-5	-2	7	-2	/	/
O=C(Nc1ccccc1N1CCN(C(=O)c2ccccc2)CC1)c1cccc(Cl)c1	-7	2	1	-3	-3	/	/
CCn1c(CNc2ccc(C)cc2)nnc1SCC(N)=O	5	9	9.7*	12	-1	-3	0
N#Cc1cccc(NC(=O)OCCN2C(=O)CCC23CCC(c2ccc(Cl)cc2)CC3)c1 (stereo not given)	3	/	0	3	/	/	/
COC(=O)C1=C(N)Oc2cc(C)n(Cc3cccnc3)c(=O)c2C1c1cccc(OC)c1OC (stereo not given)	9	6	9.7*	9	0	-6	-2
CC(=O)c1cc(-c2ccc(F)cc2)n(CCC(=O)NC(C)(C)C)c1C	7	11	21*	3	-6	1	5
CCCC#Cc1ccc(CC[C@H]2O[C@H]3CC[C@H](CO)O[C@H]3C[C@H]2NC(=O)CN2CCOCC2)cc1	3	/	-1	-11	/	/	/
CSCCNC(=O)Nc1c(-c2c(Cl)cccc2Cl)noc1C	6	7	12*	11	-1	-1	-2
CC(=O)NC12CC3CC(C1)CC(C(=O)N(C)Cc1cccc(Cl)c1Cl)(C3)C2	-3	-3	13*	-9	-10	-5	-2
O=c1cc(-c2ccccc2)oc2cc(O)c(O)c(O)c12	-9	0	-5	6	0	/	/
O=C(CSc1nnc(-c2ccc(Br)cc2)n1C1CCCCC1)N1CCCC1	6	-11	16*	6	5	-4	-2
O=C(O)c1cccc(NC(=S)NC(NC(=O)c2cccc([N+](=O)[O-])c2)C(Cl)(Cl)Cl)c1 (stereo not given)	7	-8	11*	-36	11	-6	-5
O=C(O)c1cc2c(cc1Cl)N1CCCCCC1=NS2(=O)=O	0	-3	19*	8	8	-6	-1
SMILES	PLC-beta3 inh	ARFGAP1 inhibitor	PLCg1 inh	HGIII-sPLA2 inh	ASAP1 inh	PLCg1 ctr	PLCbeta3 conf
O=C(O)CCCN1C(=O)/C(=C/C=C/c2ccco2)SC1=S	-15	-14	23*	-13	2	18*	-15
Cc1ccc(O)c(C(=O)c2cnc3c(c2)COc2ccccc2-3)c1	-5	5	14*	0	-6	-15	-11
CCC1CCCCN1C(=O)CSc1nc2ncccc2[nH]1 (stereo not given)	-7	17	11*	4	5	-4	-3
CCc1ccc(-n2ncc(Cl)c(Oc3ccc(OC)cc3)c2=O)cc1	-6	/	-8	-6	/	/	/
Cn1cccc1-c1nc2ccc(NC(=O)c3ccc([N+](=O)[O-])cc3)cc2[nH]1	9	-3	14*	-16	-8	2	5
COc1ccc(OC)c(S(=O)(=O)N2CCCC(N3CCN(c4ccccc4)CC3)C2)c1 (stereo not given)	3	-4	11*	10	7	-1	1
Cc1cc(C)c2c(=O)[nH]n(C3CC(C)N(C)CC3C)c2n1 (stereo not given)	-2	9	9.7*	8	2	2	-5
O=c1cc([O-])[n+]2c3n1CCCN3CCC2	12*	-5	7	-1	0	3	1
COc1ccc(CC(=O)N(Cc2ccccc2)c2ccccc2C(=O)Nc2cc(OC)ccc2OC)cc1	-20	/	-14	-2	/	/	/
CCN(CC(=O)NCc1cccs1)S(=O)(=O)c1cc(NC(C)=O)ccc1OC	-10	17	9.6*	11	-1	-4	-6
O=C1CC(N2CCN(Cc3ccccc3)CC2)C(=O)N1c1ccc2c(c1)OCCO2 (stereo not given)	0	-4	0	0	6	/	/
NC(=O)CCn1nc(-c2ccc(Cl)cc2)c2ccccc2c1=O	2	-2	12*	6	-1	-7	-7
O=C(NNc1nc2c(F)cc(F)cc2s1)C1=COCCO1	-3	3	4	15	0	/	/
COC(=O)N/N=C/c1cc(Br)ccc1O	-44	9	-40	8	6	/	/
C=CCOC(=O)C1=C(C)N=c2sc(=C3C(=O)N(CC(=O)O)c4ccccc43)c(=O)n2C1c1ccc(OC)cc1 (stereo not given)	-2	/	-1	4	/	/	/
Cc1ccc(NC(=O)CCC(=O)OCC(=O)c2ccc(Oc3ccc([N+](=O)[O-])cc3)cc2)cc1C	5	4	11*	-5	4	7	6
COc1ccc(NC(=O)Cn2c(C(C)C)nc(C)cc2=O)cc1Cl	3	10	10*	13	-4	-8	-4
Cc1cc(C(=O)NNC(=O)c2ccc(Cl)cc2)c2ccccc2n1	-7	14	-4	-5	10	/	/
CC(C)N(Cc1nc(-c2ccccc2)no1)S(=O)(=O)c1ccccc1	-1	3	3	3	8	/	/
Cc1cc(OCC(C)CN2CCC(C(O)(c3ccccc3)c3ccccc3)CC2)ccc1Br (stereo not given)	-5	/	0	-10	/	/	/
CC1CCCCC1N(C(=O)c1cc(C2CC2)on1)C1CCCCC1 (stereo not given)	-2	/	0	3	/	/	/
Cc1ccc(CN2CC(C(=O)N(CC(C)C)c3c(N)n(Cc4ccccc4)c(=O)[nH]c3=O)CC2=O)cc1 (stereo not given)	-7	1	10*	14	-10	-4	0
CCOC(=O)c1c(C2COc3ccccc3O2)csc1NC(=O)c1ccccc1 (stereo not given)	-2	3	12*	-1	0	-38	-34
